{"data": "Assay results collected from several papers", "target": "Vascular endothelial growth factor receptor 1 (FLT1, Homo sapiens, UniProt P17948)"}
{"effect on": "cell-free assay", "method": "competition with immobilised ligand", "tested at": "1 µM", "quantity": "remaining binding", "value": "93%", "SMILES": "C[C@H]1CC[C@H](n2c3cnccc3c3cnc(Nc4ccc5c(n4)CCN(C(=O)CO)C5)nc32)CC1"}
{"effect on": "binding", "tested at": "0.1 µM", "quantity": "remaining binding", "value": "64%", "SMILES": "C1=C/COCc2cc(ccc2OCCN2CCCC2)Nc2nccc(n2)-c2cccc(c2)COC/1"}
{"effect on": "binding", "method": "competition with immobilised ligand", "tested at": "1 µM", "quantity": "remaining binding", "value": "0.4%", "SMILES": "CN1CCN(C(=O)c2ccc(NC(=O)Nc3ccc(N(C)c4ccnc(Nc5ccc(CS(C)(=O)=O)cc5)n4)cc3)cc2)CC1"}
{"effect on": "enzyme activity", "action": "inhibitor", "method": "radiometric", "tested at": "10 µM", "quantity": "inhibition", "value": "-38%", "SMILES": "O=C1C=C(Nc2ccc(OCc3cn(Cc4ccc(Cl)c(Cl)c4)nn3)cc2)C(=O)c2ccccc21"}
{"effect on": "enzyme activity", "action": "inhibitor", "tested at": "1 µM", "quantity": "inhibition", "value": "57%", "SMILES": "CO[C@@H]1[C@H](N(C)C(=O)c2ccccc2)C[C@H]2O[C@]1(C)n1c3ccccc3c3c4c(c5c6ccccc6n2c5c31)C(=O)NC4"}
{"effect on": "enzyme activity", "action": "inhibitor", "tested at": "1 µM", "quantity": "activity vs control", "value": "107%", "SMILES": "CC(C)S(=O)(=O)c1ccc2nccc(Nc3ccc4sc(C5CCCC5)nc4c3)c2c1"}
{"effect on": "enzyme activity", "action": "inhibitor", "tested at": "1 µM", "quantity": "inhibition", "value": "33%", "SMILES": "C=CC(=O)N1CCC[C@@H](n2nc(-c3ccc(Oc4ccccc4)cc3)c3c(N)ncnc32)C1"}
{"effect on": "binding", "method": "competition with immobilised ligand", "tested at": "0.5 µM", "quantity": "remaining binding", "value": "98%", "SMILES": "CCCCC(=O)Nc1ccc(-c2ccc3ncn(CCC)c(=O)c3c2)cn1"}
